Shown are actives, neighbours in structure and some others; about 3.8% of the full set was active somewhere.
hERG rescue – hERG rescue from dofetilide block, primary screen, cell-based, CHO-hERG, FluxOR thallium flux, dofetilide IC70; Voltage-gated inwardly rectifying potassium channel KCNH2 (Homo sapiens), Q12809; dofetilide IC70 present; activation (rescue from dofetilide block), less the hit threshold, % at 10 µM; 310,000 compounds, 0.51% hits;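 active = activation above the mean of controls blocked by dofetilide plus 5 SD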;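 note: thallium influx through hERG after potassium depolarization seen as dye fluorescence rise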
KCNK3 inh – human KCNK3 channel inhibitors, primary screen, CHO cells, FluxOR thallium flux, B-score; B-score at 10 µM; Potassium channel subfamily K member 3 (Homo sapiens), O14649; FluxOR fluorescence; stronger effect = lower value; 340,000 compounds, 0.84% hits;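 active = B-score under library mean minus 4 SD, starting fluorescence ratio at most library mean plus 5 SD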;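 note: more negative B-score means stronger inhibition of thallium flux through KCNK3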
KCNQ1 act – potentiators or activators of KCNQ1 channel, primary screen, cell-based, thallium flux, high-throughput. Potassium voltage-gated channel subfamily KQT member 1 (Homo sapiens), P51787. CHO-K1 KCNQ1, thallium flux FluxOR fluorescence; stronger effect = higher value. B-score at 10 µM. 310,000 compounds, 0.35% hits;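 active = fluorescence ratio B-score, a plate-corrected score, at least three library SD, with initial intensity B-score within 5 SD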
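Schedule – 37 °C overnight plating, 90-min dark dye load, 20-min compound pretreatment · System – stable KCNQ1 CHO-K1 line · Probe or stimulus – thallium- and potassium-containing depolarizing buffer · Measured by – kinetic FluxOR fluorescence, 10 s baseline plus 110 s post-stimulus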
KCNK9 block – KCNK9 potassium channel inhibitors, primary screen, HEK293 cells, thallium flux | B-score at 10 µM | 310,000 compounds, 1.2% hits | FluxOR thallium flux fluorescence; stronger effect = lower value;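 active = ratio B-score over 3 SD below the library mean, with starting fluorescence within 5 SD of its mean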;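 note: negative B-score means less thallium flux so channel inhibition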
Target sequence (Q9NPC2 whole entry, looked up): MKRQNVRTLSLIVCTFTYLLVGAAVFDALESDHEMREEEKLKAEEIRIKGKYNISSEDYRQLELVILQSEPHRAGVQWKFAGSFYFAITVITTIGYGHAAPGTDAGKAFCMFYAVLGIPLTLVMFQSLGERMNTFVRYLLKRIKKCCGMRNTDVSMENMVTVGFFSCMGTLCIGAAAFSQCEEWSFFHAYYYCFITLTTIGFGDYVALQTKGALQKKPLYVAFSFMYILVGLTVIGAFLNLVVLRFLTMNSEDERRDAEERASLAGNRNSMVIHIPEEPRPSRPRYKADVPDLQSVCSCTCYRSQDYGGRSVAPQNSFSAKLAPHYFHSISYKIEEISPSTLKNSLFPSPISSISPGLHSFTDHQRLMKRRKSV
KCNQ1 block – inhibitors of human KCNQ1 channel, primary screen, cell-based, thallium flux, high-throughput; Potassium voltage-gated channel subfamily KQT member 1 (Homo sapiens), P51787; CHO-K1 KCNQ1, FluxOR thallium flux fluorescence; stronger effect = higher value; B-score at 10 µM; 310,000 compounds, 1.3% hits;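 active = compounds whose thallium flux B-score, printed positive for inhibition, exceeds three library SD while starting fluorescence stays within three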;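 note: channel opened by potassium depolarization with thallium stimulus after 20 min compound exposure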
Kir21 inh – inhibitors of mouse Kir2.1 inward-rectifier potassium channel; 310,000 compounds, 0.85% hits; B-score at 10 µM; HEK293-Kir2.1, FluxOR thallium flux fluorescence; stronger effect = lower value; AID 1672, 2009;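 active = fluorescence ratio B-score at or below minus 3 SD of library scores, with starting-brightness B-score within 2 SD, cut at about -4.2 in these data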;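 note: channel flux triggered by added potassium and thallium sulfate stimulus; B-score of peak minus minimum fluorescence over baseline after thallium stimulus; more negative B-score means stronger Kir2.1 block with less thallium influx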
KCNK9 inh conf – KCNK9 potassium channel inhibitors, confirmation, HEK293 cells, thallium flux, duplicate. shares compounds with KCNK9 block. FluxOR thallium flux fluorescence. inhibition, % at 10 µM. 4,900 compounds, 43% hits. AID 492992, 2010;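 active = thallium signal inhibited by more than 5 SD of the compound-free buffer control wells, on both duplicate plates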;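 note: 0% = assay buffer control wells without compound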
Kir21 sel – mouse Kir2.1 channel inhibition, confirmation, selectivity assay for KCNK9 modulator project, cell-based, HEK293, thallium flux | inhibition, % at 10 µM | 4,900 compounds, 4% hits | shares compounds with KCNK9 block | AID 492993, 2010 | Kir2.1 cells, FluxOR thallium flux fluorescence;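 active = thallium signal drop more than 5 SD beyond the mean of the no-compound control wells, seen in both duplicate plates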;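 note: signal is fluorescence rise after thallium addition divided by baseline fluorescence; plate controls were assay buffer only for no effect and full block by chlorpromazine control for full effect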
HEK293 Tl ctr – thallium flux in non-induced HEK293 cells, confirmation, counter-screen for KCNK9 inhibitor project, cell-based, second counter screen, non-induced KCNK9-HEK293; inhibition, % at 10 µM; shares compounds with KCNK9 block; FluxOR thallium flux; 4,900 compounds, 40% hits;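 active = thallium signal drop beyond 5 SD of the untreated control mean, on both duplicate plates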;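 note: plate controls were buffer only IC0 wells for no effect and SID17386958 at its maximal inhibitory level for full effect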
* hit, by the source's call; i = inactive; x = no result shown.

SMILES	hERG rescue	KCNK3 inh	KCNQ1 act	KCNK9 block	KCNQ1 block	Kir21 inh	KCNK9 inh conf	Kir21 sel	HEK293 Tl ctr
CC(C1CC2CCC1C2)n1c(-c2ccco2)n[nH]c1=S (stereo not drawn)	-4	i	i	-15*	i	-5.5*	62%*	i	i
Cc1ccccc1N1CC(C(=O)Nc2ccncc2)CC1=O (stereo not drawn)	-5	i	i	i	i	1.4	x	x	x
CCOc1ccccc1N(C)C(=O)c1cc2c(=O)n(CC)c3ccccc3c2s1	-8	i	i	-14*	i	-0.69	70%*	i	38%*
O=C(c1ccc(F)cc1)N1CCCC(c2ccccc2)C1 (stereo not drawn)	-11	i	i	-8.8*	i	-0.01	36%*	i	i
Cc1cc(OCCCCOc2ccc(S(N)(=O)=O)c(C)c2)ccc1S(N)(=O)=O	-4	i	i	i	i	-0.12	x	x	x
CN(CC(=O)Nc1c(Cl)cccc1Cl)C(=O)c1ccc2ccccc2n1	x	i	x	x	x	x	x	x	x
O=C(NCc1ccccn1)c1ccccc1OCc1ccc(F)cc1	-17	i	i	i	i	-1.1	x	x	x
CCc1nc(Nc2cccc(OC)c2)c2oc3ccccc3c2n1	-8	i	i	i	i	-0.1	x	x	x
CCC(=O)N1CCN(c2ccccc2NC(=O)COc2cc(C)ccc2C(C)C)CC1	-5	i	i	-8.2*	i	-2.1	46%*	i	28%*
Cc1ccc(C(c2nnnn2C(C)(C)C)N(Cc2ccco2)Cc2cccs2)cc1 (stereo not drawn)	-8	i	i	-17*	i	1.1	66%*	i	30%*
O=C(Nc1nc(-c2cc(Cl)sc2Cl)cs1)c1cccs1	-13	-12*	i	-8.9*	i	0.94	50%*	i	i
C=CCc1cccc2cc(C(=O)N3CCN(C(=O)c4ccccc4)CC3)c(=O)oc12	-7	i	i	i	i	-0.11	x	x	x
Cc1cc(C(=O)CSc2nn3c(=O)c(C(C)(C)C)nnc3s2)c(C)n1C1CC1	-13	i	i	i	i	0.02	i	i	i
Cc1cc(NC(=O)c2ccccc2C)ccc1NC(=O)c1ccccc1Cl	-7	i	i	i	i	-0.03	x	x	x
COc1ccc(CCNC(=O)c2cccc(S(=O)(=O)N3CCOCC3)c2)cc1OC	x	i	x	x	x	x	x	x	x
Cc1cc(C)nc(SCC(=O)N/N=C/c2cccs2)n1	-1	i	i	i	i	-0.22	x	x	x
CC(=O)Nc1ccc(S(=O)(=O)NCCC(=O)NCCOc2ccccc2)cc1	x	i	x	x	x	x	x	x	x
COC(=O)/C(=C/c1cn(C(C)=O)c2ccccc12)[N+](=O)[O-]	x	i	x	x	x	x	x	x	x
CC(C)Cc1cc(C(=O)N2CCCC(C(=O)c3cc(F)ccc3F)C2)no1 (stereo not drawn)	-5	i	i	i	i	0.3	i	i	i
OC(CSc1c(Cl)cccc1Cl)CN1CCN(c2ccc(F)cc2)CC1 (stereo not drawn)	-23	i	i	i	i	-1.3	i	i	i
Cc1cc(OCC(=O)OCC(=O)N2CC(C)CC(C)C2)ccc1Cl (stereo not drawn)	x	i	x	x	x	x	x	x	x
COc1ccc(OC)c(NC(=O)CN(C)S(=O)(=O)c2ccc(Cl)cc2)c1	-16	i	i	i	i	-0.4	x	x	x
CCOC(=O)CN1C(=O)N[C@@H](c2cccs2)C(C(=O)OC)=C1C	-4	i	i	i	i	-0.62	x	x	x
Cc1cc(C)cc(C(=O)NC(CC(N)=O)c2ccc(N3CCC(Cc4ccccc4)CC3)c([N+](=O)[O-])c2)c1 (stereo not drawn)	-5	i	i	-13*	i	-0.78	53%*	i	36%*
Cc1cc(C)c(C(=O)OCC(=O)Nc2cccc(S(=O)(=O)N3CCCCC3)c2)c(C)c1	-19	i	i	i	6*	-0.14	i	i	i
SMILES	hERG rescue	KCNK3 inh	KCNQ1 act	KCNK9 block	KCNQ1 block	Kir21 inh	KCNK9 inh conf	Kir21 sel	HEK293 Tl ctr
O=C(NCCc1ccccc1)C1CCCN(c2cnccn2)C1 (stereo not drawn)	-11	i	i	i	i	-0.91	x	x	x
COC(=O)C(Cc1ccc(O)cc1)NC(=O)Cn1cc(C)c(=O)[nH]c1=O (stereo not drawn)	x	i	x	x	x	x	x	x	x
Oc1oc(-c2ccccc2)nc1C=Nc1cccc2ccccc12	0	i	i	-9.9*	i	-1.1	i	i	45%*
O=C(c1ccc([N+](=O)[O-])cc1)N(Cc1cccs1)C1CCS(=O)(=O)C1 (stereo not drawn)	-11	i	i	i	i	-0.43	x	x	x
CN(C)c1ccc(C2C3CCCc4ccccc4C3=NN2C)cc1 (stereo not drawn)	-10	i	i	i	i	-0.4	i	i	i
COc1ccc(S(=O)(=O)Cc2ccc(C(=O)N3CCN(c4cccc(C)c4)C(C)C3)o2)cc1 (stereo not drawn)	-2	i	i	i	i	1.3	i	i	i
Cc1ccc(S(=O)(=O)N(Cc2ccccc2)c2ccccc2C(=O)Nc2ccccc2C(=O)NCc2ccco2)cc1	-8	i	i	-9.6*	8*	0.01	i	i	34%*
Cc1cc(C)cc(OCC(=O)NNC(=O)c2ccccn2)c1	x	i	x	x	x	x	x	x	x
NC(=O)CC(NC(=O)Cc1ccc(Cl)cc1)c1ccc(NCCN2CCOCC2)c([N+](=O)[O-])c1 (stereo not drawn)	-10	i	i	i	i	1.4	x	x	x
O=C(OCC(=O)c1ccccc1Cl)C1=NN(c2ccccc2)C(=O)CC1	x	i	x	x	x	x	x	x	x
O=C1c2ccccc2NC(c2ccc([N+](=O)[O-])cc2)N1O (stereo not drawn)	-6	i	i	i	i	-0.06	x	x	x
CC(=O)Nc1cccc(-c2nc3ccccc3[nH]2)c1	-20	i	i	i	i	-0.42	x	x	x

Source: PubChem (Johns Hopkins Ion Channel Center)
